Consider one compound from ChEMBL document CHEMBL4373680, “Small antibacterial molecules highly active against drug-resistant Staphylococcus aureus” (Medchemcomm, 2019).

The structures appear in SMILES notation.

A short description of data set [1]: Ratio of EC50 for dog MDCK cells to MIC for vancomycin-resistant Staphylococcus aureus clinical isolate 1. It counts as toxicity.
Data set [2] relates to Pseudomonas aeruginosa. In words: Antibacterial activity against Pseudomonas aeruginosa MTCC 424 after 24 hrs by tecan plate reader analysis. Particulars: MTCC 424, 24 h. It is filed as functional. Summed up:
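Broth microdilution MIC. Glycerol stocks grown on MacConkey agar 24 h at 37 °C, then a single colony in nutrient broth 6 h to mid-log (~10⁸ CFU/mL). Cells diluted to 10⁵ CFU/mL in Mueller Hinton broth and added to two-fold compound dilutions. Incubated 24 h at 37 °C, OD600 read. Triplicate wells, experiment run twice.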

Data set [3] can be described thus: Selectivity index, ratio of HC50 for human erythrocytes to MIC for Escherichia coli MTCC 443. Particulars: read-out: Selectivity Index. It is filed as toxicity.
Data set [4] in a line: Selectivity index, ratio of HC50 for human erythrocytes to MIC for methicillin-resistant Staphylococcus aureus ATCC 33591. It counts as toxicity. Particulars: read-out: Selectivity Index.
Data set [5] relates to Staphylococcus aureus. Put plainly: Antibacterial activity against methicillin-resistant Staphylococcus aureus R3889 clinical isolate after 24 hrs by tecan plate reader analysis. It counts as functional. Particulars: R3889, 24 h. Summed up: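 Colony grown 24 h on NB agar at 37 °C, then 6 h in nutrient broth to mid-log (10⁸ CFU/mL by drop plating), diluted to 10⁵ CFU/mL in Mueller Hinton broth; added 9:1 to two-fold serial compound dilutions in MHB. Incubated 24 h, 37 °C; OD600 read. Triplicate per concentration, experiment run twice; MIC taken from the range of triplicate OD values.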

Data set [6] concerns MDCK. In words: Cytotoxicity against dog MDCK cells assessed as cell survival at 32 ug/ml after 24 hrs by calcein AM/propidium iodide staining based fluorescence microscopy analysis. The arrangement: species or system Canis lupus familiaris. Summed up:
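MDCK at about 10⁴ cells/well exposed to 32 µg/mL compound for 24 h at 37 °C, 5% CO₂. Untreated and 0.1 vol% Triton-X controls. Stained with calcein AM (2 µM) and PI (4.5 µM) for 15 min at 37 °C, PBS-washed, imaged by fluorescence microscopy at 50×.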

In data set [7] the test system is Staphylococcus aureus. In words: Bactericidal activity against planktonic phase of methicillin-resistant Staphylococcus aureus ATCC 33591 assessed as log reduction in bacterial colony forming units at 16 ug/ml incubated for 6 hrs followed by plating on agar plate for 24 hrs by time-kill kinetic assay. It is filed as functional. Put shortly: (§1)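 Time-kill: 6 h mid-log culture diluted to 10⁵ CFU/mL in MHB, incubated at 37 °C with compound at […]; 0.9% saline control. Aliquots at 1, 2, 4, 6, 8 and 12 h ten-fold diluted in saline, plated on NB agar 24 h at 37 °C; colonies counted, log scale.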

In data set [8] the test system is Staphylococcus aureus. Put plainly: Bactericidal activity against planktonic phase of methicillin-resistant Staphylococcus aureus R3545 assessed as log reduction in bacterial colony forming units at 16 ug/ml incubated for 6 hrs followed by plating on agar plate for 24 hrs by time-kill kinetic assay. It counts as functional. Summed up:
as §1

For data set [9], the system named is Staphylococcus aureus. In words: Bactericidal activity against planktonic phase of methicillin-resistant Staphylococcus aureus ATCC 33591 assessed as log reduction in bacterial colony forming units at 32 ug/ml incubated for 8 hrs followed by plating on agar plate for 24 hrs by time-kill kinetic assay. It is filed as functional. Put shortly: as §1
The subject of data set [10] is Staphylococcus aureus. In words: Bactericidal activity against planktonic phase of methicillin-resistant Staphylococcus aureus R3545 assessed as log reduction in bacterial colony forming units at 32 ug/ml incubated for 12 hrs followed by plating on agar plate for 24 hrs by time-kill kinetic assay. It counts as functional. Summed up: as §1
Data set [11] has as its system Staphylococcus aureus. In words: Antibiofilm activity against Staphylococcus aureus ATCC 33591 assessed as bacterial cell viability by measuring log reduction in bacterial colony forming units at 16 ug/ml incubated for 24 hrs followed by plating on agar plate for 24 hrs. It is filed as functional. Put shortly:
(§2)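 Mid-log MRSA diluted to 10⁵ CFU/mL in nutrient broth with 1% glucose and 1% NaCl. Biofilms grown on glass coverslips 24 h at 37 °C, static. PBS-washed biofilms treated with compound in biofilm medium 24 h at 37 °C, static; medium-only control. Cells detached with trypsin-EDTA (1:4 in saline) for 15 min, ten-fold diluted, plated on NB agar 24 h; viable counts compared with untreated.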

The subject of data set [12] is Staphylococcus aureus. In words: Antibiofilm activity against Staphylococcus aureus R3545 assessed as bacterial cell viability by measuring log reduction in bacterial colony forming units at 16 ug/ml incubated for 24 hrs followed by plating on agar plate for 24 hrs. It is filed as functional. Summed up: as §2
Data set [13] relates to Staphylococcus aureus. In words: Antibiofilm activity against Staphylococcus aureus ATCC 33591 assessed as reduction in biofilm biomass at 16 to 64 ug/ml incubated for 24 hrs followed by plating on agar plate for 24 hrs by crystal violet staining assay relative to control. It is filed as functional. Put shortly:
(§3)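 Coverslip biofilms grown 24 h at 37 °C in nutrient broth with 1% glucose and 1% NaCl, then treated with compound for 24 h. PBS-washed and air-dried, stained with 0.1% w/v crystal violet for 5-10 min, washed, stain recovered in 95% ethanol, OD 522 nm read. Two experiments, mean with standard deviation.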

Data set [14] deals with Staphylococcus aureus. Put plainly: Antibiofilm activity against Staphylococcus aureus R3545 assessed as reduction in biofilm biomass at 16 to 64 ug/ml incubated for 24 hrs followed by plating on agar plate for 24 hrs by crystal violet staining assay relative to control. It is filed as functional. Put shortly:
as §3

Data set [15] relates to Staphylococcus aureus. In words: Induction of membrane depolarization in Staphylococcus aureus R3545 assessed as increase in fluorescence intensity measured upto 28 mins by DiSC3 staining based fluorescence spectroscopic technique. It counts as functional, organism-based. Summed up: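 Mid-log MRSA washed in 5 mM HEPES pH 7.4 and resuspended in 1:1:1 HEPES (5 mM), glucose (5 mM) and KCl (100 mM). Loaded with DiSC3(5) at 2 µM final, 30 min in the dark. Baseline fluorescence (ex 622/em 670 nm) read 4 min, compound added, monitored to 28 min. Water control; triplicates averaged.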

Data set [16] deals with Staphylococcus aureus. In words: Ratio of MIC for Staphylococcus aureus ATCC 33591 using compound preincubated with mouse 50% liver homogenate for 3 hrs to MIC for Staphylococcus aureus ATCC 33591 using non-treated compound. It counts as functional, organism-based. Summed up:
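Compound mixed 1:1 with human plasma, human serum or mouse liver homogenate (50%) and held 3 h at 37 °C. Saline and PBS incubations served as controls. Mixtures two-fold diluted (saline for plasma/serum, PBS for homogenate), then MRSA ATCC33591 (~10⁵ CFU/mL in MHB) added.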

Data set [17] can be described thus: Ratio of EC50 for human A549 cells to MIC for vancomycin-resistant Staphylococcus aureus clinical isolate 1. It is filed as toxicity.
The nature of data set [18]: Ratio of EC50 for human A549 cells to MIC for vancomycin-resistant Staphylococcus aureus clinical isolate 2. It is filed as toxicity.

As to `CCCCCCNC(=O)C[N+](C)(CCO)CCCCCCCCCCCC[N+](C)(CCO)CC(=O)NCCCCCC.O=C([O-])C(F)(F)F.O=C([O-])C(F)(F)F` (stereo not drawn), the selectivity ratio in data set [1] was 94 to 97; in data set [3], 288; in data set [4] it was 577; in data set [17], 94 to 97; in data set [18], 94 to 97. The values for the MIC in [2] and in data set [5] were 128 µg/mL and 1 to 2 µg/mL, respectively. Moreover, the Activity result in data set [6] is recorded as “Non-Toxic”; in [7] it was >2 log10CFU/ml; in data set [8], >2 log10CFU/ml; in data set [9], 5 log10CFU/ml; in data set [10] it was 6 log10CFU/ml; in [11], >4 log10CFU/ml. The Activity in data set [12] is >4 log10CFU/ml; in data set [15], “Dose-dependent effect”. Also, the “inhibition (INH)” value is on record as 60% in data set [13] and 80% in data set [14]. Moreover, the Ratio in data set [16] stood at 2.
